Experimental data from paper PMC10089208 (Proceedings of the National Academy of Sciences of the …, 2023).
Bridge positions count the residues as written; N and C are the ends. Peptide text beside a SMILES is read from it.

Key:
LRP6E1E2 = assay: ELISA competition assay of Wnt.cys peptides with Fab YW210 for LRP6E1E2; assay type: binding, human; conditions: LRP6E1E2 constant at 3x EC50, serial dilution of YW210
[1] = test system: Wnt1-mediated β-catenin signaling; assay: TOPbrite dual-luciferase reporter assay, inhibition of Wnt1-mediated signaling; assay type: cell-based, human; conditions: HEK293 TOPbrite cells transfected with Wnt1; treatment 6 h before measurement
In short: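 Wnt1 construct was transfected with FuGENE HD into TOPbrite/Renilla HEK293 cells (DMEM/F12, 10% FBS, hygromycin, 37 °C), seeded 24 h earlier, then incubated 24–48 h. Linker peptides or LRP6 Fabs were added 6 h before reading. Dual-Glo firefly/Renilla luminescence ratio was calculated, in some instances normalized to nontreated controls.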

Reck = assay: ELISA binding of linker peptides to Reck; conditions: immobilised biotinylated peptide
In short: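 Neutravidin-coated (5 μg/mL) plates blocked with 0.5% BSA/PBS for 2 h at room temperature, then loaded with 1 μg biotinylated linker peptide per well. Serial dilutions of His-tagged Reck in PBS/0.5% BSA/0.05% Tween 20 were incubated for 45 min at room temperature. After washing, bound protein was detected with HRP anti-His (1:5,000, 45 min) and TMB, reading absorbance at 450 nm.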

[2] = target: hLRP6_(E1E2) (residues 20 to 631), C-terminal hexahistidine-tag, for ELISA (human, UniProt O75581); assay: ELISA
Sequence of hLRP6_(E1E2) (residues 20 to 631), C-terminal hexahistidine-tag, for ELISA (O75581 20-631): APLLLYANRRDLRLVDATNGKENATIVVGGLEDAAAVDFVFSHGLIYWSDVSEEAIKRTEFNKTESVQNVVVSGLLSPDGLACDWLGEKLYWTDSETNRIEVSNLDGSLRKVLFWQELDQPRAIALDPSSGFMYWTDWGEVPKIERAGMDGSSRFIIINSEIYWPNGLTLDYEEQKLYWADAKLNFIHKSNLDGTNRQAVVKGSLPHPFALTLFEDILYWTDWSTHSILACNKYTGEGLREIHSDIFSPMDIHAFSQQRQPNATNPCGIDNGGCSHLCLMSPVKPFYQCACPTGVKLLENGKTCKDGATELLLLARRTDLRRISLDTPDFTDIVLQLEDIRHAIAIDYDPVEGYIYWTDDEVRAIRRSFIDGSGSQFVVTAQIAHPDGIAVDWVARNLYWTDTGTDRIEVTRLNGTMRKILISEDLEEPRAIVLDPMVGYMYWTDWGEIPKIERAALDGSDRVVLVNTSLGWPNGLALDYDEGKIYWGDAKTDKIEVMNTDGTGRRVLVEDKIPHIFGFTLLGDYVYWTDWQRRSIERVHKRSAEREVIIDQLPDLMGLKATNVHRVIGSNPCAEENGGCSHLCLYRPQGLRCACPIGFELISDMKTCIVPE

[3] = test system: HEK293 luciferase reporter cells, phospho-LRP6 and active β-catenin; assay type: cell-based, human; conditions: overexpression, 250 ng DNA, 24 h, Western blot
[4] = test system: HEK293 TOPbrite reporter cells, β-catenin signaling; assay type: cell-based, human; conditions: transfection of 0 to 25 ng construct, 24 to 48 h; normalized to empty vector
In short: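 HEK293 cells carried a stable firefly TOPbrite Wnt reporter plus pRL-SV40 Renilla and were kept in DMEM/F12 (50:50) with 10% FBS, GlutaMAX and 40 μg/mL hygromycin at 37 °C, 5% CO2. Cells were seeded at 20,000–40,000 per well, grown 24 h, then transfected with 0–25 ng Wnt or chimera construct using FuGENE HD. After 24–48 h, Dual-Glo firefly/Renilla ratio was normalized to empty vector.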

Row | Molecule | competition of Fab YW210 with the peptide for LRP6E1E2 binding (LRP6E1E2) | inhibition of Wnt1-mediated β-catenin signaling [1] | also measured
1 | CSCC[C@@H]1NC(=O)[C@H](CCC(=O)O)NC(=O)[C@H](CO)NC(=O)[C@@H](NC(=O)[C@@H](N)CO)CSSC[C@@H](C(=O)N[C@H](C(=O)O)C(C)C)NC(=O)[C@H](CC(=O)O)NC(=O)[C@H](CCCNC(=N)N)NC(=O)[C@H](CCC(=O)O)NC(=O)[C@H]([C@@H](C)O)NC(=O)[C@@H]2CCCN2C(=O)[C@H](C(C)C)NC(=O)[C@H](CCCCN)NC(=O)[C@H](Cc2ccccc2)NC(=O)[C@H](Cc2ccc(O)cc2)NC(=O)[C@H]([C@@H](C)O)NC(=O)[C@H](Cc2ccc(O)cc2)NC(=O)[C@H](CCCNC(=N)N)NC(=O)[C@@H]2CCCN2C(=O)[C@H](CCCNC(=N)N)NC(=O)[C@H](CC(C)C)NC(=O)[C@H]([C@@H](C)O)NC(=O)[C@H](CCC(=O)O)NC(=O)[C@H](C(C)C)NC(=O)[C@H](Cc2c[nH]c3ccccc23)NC(=O)CNC(=O)[C@H](CCCNC(=N)N)NC(=O)[C@H](CO)NC(=O)[C@H](CCC(=O)O)NC(=O)[C@H](CCCNC(=N)N)NC(=O)[C@H](Cc2c[nH]cn2)NC(=O)[C@H](CCCCN)NC(=O)[C@H](CCC(=O)O)NC(=O)[C@H](C(C)C)NC(=O)[C@H](C(C)C)NC1=O [W3a.cys] (H-SCSEMVVEKHRESRGWVETLRPRYTYFKVPTERDCV-OH; disulfide 2-35; N-terminus and C-terminus assumed) | could not be outcompeted |  | 
2 | CSCC[C@@H]1NC(=O)[C@H](C(C)C)NC(=O)[C@H](CCC(N)=O)NC(=O)[C@H](C(C)C)NC(=O)[C@@H](NC(=O)CN)CSSC[C@@H](C(=O)N[C@H](C(=O)O)C(C)C)NC(=O)[C@H](CC(=O)O)NC(=O)[C@H]([C@@H](C)O)NC(=O)[C@H](CCCNC(=N)N)NC(=O)[C@H]([C@@H](C)O)NC(=O)[C@H](C)NC(=O)[C@H](CCCNC(=N)N)NC(=O)[C@H](CCCNC(=N)N)NC(=O)[C@H](Cc2ccc(O)cc2)NC(=O)CNC(=O)[C@H](CCC(N)=O)NC(=O)[C@H](CCCNC(=N)N)NC(=O)[C@H](C)NC(=O)[C@H](C)NC(=O)[C@H]([C@@H](C)O)NC(=O)[C@H](Cc2ccccc2)NC(=O)[C@H](CC(N)=O)NC(=O)[C@H](C)NC(=O)CNC(=O)[C@H](CC(=O)O)NC(=O)[C@H](CCC(N)=O)NC(=O)[C@H]([C@@H](C)O)NC(=O)[C@H](C)NC1=O [W2b.cys] (H-GCVQVMATQDGANFTAARQGYRRATRTDCV-OH; disulfide 2-29; N-terminus and C-terminus assumed) | competed strongly | inhibited | 
3 | YW210: Fab that binds predominantly to the LRP6 E1 domain [reference compound] |  | inhibited Wnt1-induced signaling | 
4 | CC[C@H](C)[C@@H]1NC(=O)[C@H](CCCCN)NC(=O)[C@H](CC(C)C)NC(=O)[C@H](Cc2ccccc2)NC(=O)[C@H]([C@@H](C)O)NC(=O)[C@@H]2CCCN2C(=O)[C@H](CCCNC(=N)N)NC(=O)[C@H](CCCCN)NC(=O)[C@H](CC(N)=O)NC(=O)[C@H](CCCNC(=N)N)NC(=O)[C@H](CO)NC(=O)[C@H](C)NC(=O)[C@H](CCCNC(=N)N)NC(=O)[C@H](C(C)C)NC(=O)[C@@H]2CCCN2C(=O)[C@H](CCC(=O)O)NC(=O)[C@H](C(C)C)NC(=O)[C@H](Cc2c[nH]cn2)NC(=O)[C@H](C(C)C)NC(=O)[C@@H](NC(=O)[C@@H](N)CCC(=O)O)CSSC[C@@H](C(=O)N[C@H](C(=O)O)C(C)C)NC(=O)[C@H](CC(=O)O)NC(=O)[C@H]([C@@H](C)O)NC(=O)[C@H](CC(=O)O)NC(=O)[C@H](CCSC)NC(=O)[C@@H]2CCCN2C(=O)[C@H](CCCCN)NC(=O)[C@H](CCCNC(=N)N)NC(=O)[C@H](Cc2ccc(O)cc2)NC(=O)[C@H](CO)NC(=O)[C@H](CC(C)C)NC(=O)[C@@H]2CCCN2C(=O)[C@H](CCCCN)NC(=O)[C@H](CCCCN)NC1=O [W7a.cys] (H-ECVHVEPVRASRNKRPTFLKIKKPLSYRKPMDTDCV-OH; disulfide 2-35; N-terminus and C-terminus assumed) | partially | inhibited | binding to Reck (Reck): bound Reck
5 | CC(C)C[C@@H]1NC(=O)[C@H](CCC(=O)O)NC(=O)[C@H](C)NC(=O)[C@H](CCCNC(=N)N)NC(=O)[C@H](CO)NC(=O)[C@H](C)NC(=O)[C@H](CCCNC(=N)N)NC(=O)[C@H](CC(N)=O)NC(=O)[C@H](CO)NC(=O)CNC(=O)[C@H](CCCNC(=N)N)NC(=O)[C@H](CC(N)=O)NC(=O)CNC(=O)[C@H](Cc2ccc(O)cc2)NC(=O)[C@H](CC(C)C)NC(=O)[C@H](C(C)C)NC(=O)[C@H](CCCNC(=N)N)NC(=O)[C@H](CO)NC(=O)[C@@H](NC(=O)CN)CSSC[C@@H](C(=O)N[C@H](C(=O)O)C(C)C)NC(=O)[C@H](CC(=O)O)NC(=O)[C@H](Cc2c[nH]cn2)NC(=O)[C@@H]2CCCN2C(=O)[C@H](CO)NC(=O)[C@@H]2CCCN2C(=O)[C@@H]2CCCN2C(=O)[C@H](CCCCN)NC(=O)[C@H](Cc2c[nH]cn2)NC(=O)[C@H](C)NC(=O)[C@@H]2CCCN2C(=O)[C@H](CC(=O)O)NC(=O)[C@H](CCC(=O)O)NC(=O)[C@@H]2CCCN2C(=O)[C@H](CCC(=O)O)NC(=O)[C@H](CC(C)C)NC(=O)[C@H](CCCNC(=N)N)NC(=O)[C@H](CC(C)C)NC1=O [W1.cys] (H-GCSRVLYGNRGSNRASRAELLRLEPEDPAHKPPSPHDCV-OH; disulfide 2-38; N-terminus and C-terminus assumed) | competed strongly | inhibited | 
6 | YW210.09 Fab (Fab, V domains shown) VH: EVQLVESGGGLVQPGGSLRLSCAASGFTFTNSYIHWVRQAPGKGLEWVGWITPYGGYTNYADSVKGRFTISADTSKNTAYLQMNSLRAEDTAVYYCARGSGHVNAVKNYGYVMDYWGQGTLVTVSS VL: DIQMTQSPSSLSASVGDRVTITCRASQDVSTAVAWYQQKPGKAPKLLIYSASFLYSGVPSRFSGSGSGTDFTLTISSLQPEDFATYYCQQSYTTPPTFGQGTKVEIK |  |  | binding result [2]: binds
7 | Wnt1: human Wnt1, canonical, overexpressed (protein, UniProt P04628 28-370, looked up) Proto-oncogene Wnt-1: ANSSGRWWGIVNVASSTNLLTDSKSLQLVLEPSLQLLSRKQRRLIRQNPGILHSVSGGLQSAVRECKWQFRNRRWNCPTAPGPHLFGKIVNRGCRETAFIFAITSAGVTHSVARSCSEGSIESCTCDYRRRGPGGPDWHWGGCSDNIDFGRLFGREFVDSGEKGRDLRFLMNLHNNEAGRTTVFSEMRQECKCHGMSGSCTVRTCWMRLPTLRAVGDVLRDRFDGASRVLYGNRGSNRASRAELLRLEPEDPAHKPPSPHDLVYFEKSPNFCTYSGRLGTAGTAGRACNSSSPALDGCELLCCGRGHRTRTQRVTERCNCTFHWCCHVSCRNCTHTRVLHECL |  |  | LRP6 phosphorylation [3]: induced; accumulation of active (nonphosphorylated) β-catenin [3]: induced; β-catenin signaling induced by overexpression (TOPbrite) [4]: induced β-catenin signaling
8 | Wnt3a: human Wnt3a, canonical, overexpressed (protein, UniProt P56704 19-352, looked up) Protein Wnt-3a: SYPIWWSLAVGPQYSSLGSQPILCASIPGLVPKQLRFCRNYVEIMPSVAEGIKIGIQECQHQFRGRRWNCTTVHDSLAIFGPVLDKATRESAFVHAIASAGVAFAVTRSCAEGTAAICGCSSRHQGSPGKGWKWGGCSEDIEFGGMVSREFADARENRPDARSAMNRHNNEAGRQAIASHMHLKCKCHGLSGSCEVKTCWWSQPDFRAIGDFLKDKYDSASEMVVEKHRESRGWVETLRPRYTYFKVPTERDLVYYEASPNFCEPNPETGSFGTRDRTCNVSSHGIDGCDLLCCGRGHNARAERRREKCRCVFHWCCYVSCQECTRVYDVHTCK |  |  | LRP6 phosphorylation [3]: induced; accumulation of active (nonphosphorylated) β-catenin [3]: induced; β-catenin signaling induced by overexpression (TOPbrite) [4]: induced β-catenin signaling
